Compound activity from PubChem.
Mdm2 MdmX PPI: disrupts the human Mdm2-MdmX interaction; AID 485346; 3% of 330,000 active; inhibition, % at 8 µM; SaOS-2 split-luciferase Mdm2/MdmX complementation, luminescence; O15151+Q00987;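 active means inhibition of at least 50% at 8 µM in the primary screen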
T cruzi inh: blocks replication of Trypanosoma cruzi | T. cruzi beta-gal in NIH3T3, luminescence, 90 h | AID 1885 | inhibition, % (test concentration not listed) | 1.4% of 300,000 active;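 active means mean inhibition across valid replicates above about 55%, limit read from the data; inconclusive means mean below that limit but half or more replicates reach it; inactive means mean below it, under half of replicates reach it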;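 further: signal also drops with host cell toxicity which is not excluded here; 0% = plate median of DMSO wells and 100% = zero luminescence signal; higher percent means less beta-gal luminescence so fewer parasites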
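assay system = mouse NIH/3T3 fibroblasts infected with β-gal-expressing T. cruzi Tulahuen C4 | input = 5,000 NIH/3T3 host cells per well | buffer or medium = DMEM plus 2% FBS | timing = 3 h host attachment, then at least 90 h co-culture | measured by = GalScreen luminescence, 60 min | evaluation = luminescence reflecting intracellular parasite burden, expressed as percent inhibition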
CSC inhib: cancer stem cell inhibition; cancer stem cell-like cells viability, luminescence; inhibition, % at 7.5 µM; 1.1% of 300,000 active; in the data active means inhibition above about 75%; inconclusive means no clear call, values can overlap the other calls; tested in HMLE shEcad cells
Beta apoptosis: blocks beta cell apoptosis; INS-1E cytokine-induced death, ATP luminescence, 48 h; percent of positive-control rescue, neutral wells zero; protection from apoptosis, % (test concentration not listed); 0.8% of 300,000 active; AID 435005;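 active means Every replicate reaches about 75%, or at least half do and their mean reaches it too, limit read from the data; inconclusive means At least half of replicates reach the limit but their mean does not; inactive means Under half of replicates reach the limit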;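 further: 0% = cytokine-treated negative control wells and 100% = positive control rescue; higher means more ATP so stronger rescue from cytokine killing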
SKKanGAS inh: inhibitors of SKKanGAS S. pyogenes growth in kanamycin (SK-promoter or general growth effect). BacTiter-Glo, 6 h. inhibition, % at 7.5 µM. 1.3% of 300,000 active;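 active means mean replicate score, as percent of positive control median, at least 50; inconclusive means mean below 50 but one replicate at or above 50; inactive means mean and every replicate below 50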;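 further: strain carries kanamycin resistance gene driven by streptokinase promoter and grows in 40 µg/ml kanamycin; loss of luminescence reflects streptokinase promoter inhibition or plain growth inhibition; 0% = median of DMSO wells and 100% = positive control at its reference dose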
Lmaj promast: Leishmania major promastigote growth inhibition | 9% of 200,000 active | inhibition, % at 10 µM | Leishmania major promastigotes, resazurin fluorescence viability | AID 1063; in the data active means inhibition above about 50%;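 further: promastigotes grown with compound for 44 hours at 28 °C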
The depositor's hits bear a star; ? = inconclusive; · = no result given. Rows were chosen to be rich in hits. Some 9.4% of all compounds tested hit in one or more screens of this group.

SMILES	Mdm2 MdmX PPI	T cruzi inh	CSC inhib	Beta apoptosis	SKKanGAS inh	Lmaj promast
COc1cc2c(C#N)c(N3CCCC3)nc(N)c2c(N)n1	24	16	-5	-3	13	·
COCCn1c(-c2ccc(-c3ccc([N+](=O)[O-])cc3Br)o2)nc2c1c(=O)[nH]c(=O)n2CC(C)C	18	51	30	-1	16	73*
N#Cc1ccsc1NC(=O)C1CC(=O)N(Cc2ccccc2)C1 (stereo unspecified)	7	-1	-13	1	-7	·
COc1ccccc1-c1sc2cc3c(cc2c1C#Cc1cncn1C)OCO3	20	·	138*	8	·	·
CC(C)c1nnc(NC(=O)CCc2ccccc2)s1	-4	-11	4	2	4	·
C=CCn1c(C)cc(C(=O)Cn2ncc(Cl)c(Cl)c2=O)c1C	·	-26	6	-8	-1	87*
COc1cccc(CNCCO)c1OCc1ccccc1	16	-2	-1	1	-6	-5
Clc1ccc(OCCn2ccnc2)c2ccccc12	10	70*	13	-6	-5	96*
Nc1ccccc1C(=O)/C=C/c1ccc2c(c1)OCO2	-59	1	52	-9	2	58*
COc1cccc(OC)c1C(=O)Nc1ccc2c(c1)N(S(=O)(=O)c1cccs1)CCC2	-2	20	5	10	-7	·
CN1c2ccccc2C(C)(C)[C@]12C=Cc1cc(O)ccc1O2	49	34	-11	47	7	99*
CC(C)c1ccc(COc2ccc(C(=O)N3CCOCC3)cc2)cc1	1	27	7	76*	4	0
Cc1ccc2sc(NNC(=O)c3cc(=O)c4ccccc4o3)nc2c1C	18	-14	53	·	86*	1
CCOC(=O)C1CCN(C(=O)CN(c2ccc3c(c2)OCCO3)S(=O)(=O)c2ccccc2)CC1	29	-1	-6	-3	-3	·
Cc1cccc2sc(NNC(=O)c3cc(=O)c4ccccc4o3)nc12	-96	2	42	-1	85*	-7
O=c1c2cc(N3CCOCC3)ccc2[nH]c(=S)n1CCCN1CCCCCC1	-33	8	1	5	-4	-7
COc1cccc(C2C(C(=O)OC(C)C)=C(C)N=c3s/c(=C\c4ccc(C(=O)O)cc4)c(=O)n32)c1 (stereo unspecified)	1	-19	22	-3	25	·
CCCCc1cc(=O)oc2cc(OCC(=O)NC3CCN(Cc4ccccc4)CC3)ccc12	34	41	20	7	-10	·
CN(c1ccc(OCC(=O)OCc2nnc(-c3ccccc3)o2)cc1)S(=O)(=O)c1ccc(Cl)cc1	3	-4	4	0	-14	·
COc1ccc2ccc3c(c2c1)N=CC1(O3)N(C)c2ccccc2C1(C)C (stereo unspecified)	32	10	17	-8	93*	24
Cc1cc(C)c2nc(SCC#N)cc(C)c2c1	11	-2	·	·	-12	-10
O=C(NCCS(=O)(=O)NCc1ccccc1Cl)c1ccccc1	7	-3	-8	-1	-5	·
Cc1ccc(OCC(=O)NCc2cccs2)c([N+](=O)[O-])n1	5	8	-19	-4	-1	3
COC(=O)c1ccc(C(=O)OC)c(NC(=S)N2CCN(c3cccc(Cl)c3)CC2)c1	17	3	10	-7	14	74*
Cc1cc(N/N=C/c2ccc(O)cc2O)nc(-c2ccccc2O)n1	·	60*	99*	76*	14	12
SMILES	Mdm2 MdmX PPI	T cruzi inh	CSC inhib	Beta apoptosis	SKKanGAS inh	Lmaj promast
Cc1ccc(C(O)Cn2nc(C)cc2C)cc1 (stereo unspecified)	-7	-8	-13	5	-3	·
C=C/C(C)=C/C[C@H]1C(=C)CCC2[C@](C)(C(=O)O)CCC[C@@]21C (stereo partly specified)	3	·	-13	-2	·	·
COC(=O)c1cc(OC)c(OC)cc1NCC(=O)Nc1cccc(C(F)(F)F)c1	12	-1	-1	-8	-5	74*
Cc1ccc(C(=O)NC(=S)Nc2ccc(NC(=O)c3cccc(Cl)c3)cc2)cc1	37	-32	2	1	11	-3
CCCCn1c(NS(=O)(=O)c2ccccc2)c(S(=O)(=O)c2ccc(C)cc2)c2nc3ccccc3nc21	·	3	37	86*	73*	51*
CC1CCC(NC(=O)CSc2nncn2C)CC1 (stereo unspecified)	10	·	-12	-2	·	·
CCCCC(c1nnnn1CC1CCCO1)N1CCN(c2nc3ccccc3s2)CC1 (stereo unspecified)	·	·	·	·	·	99*
CCC(C)c1ccccc1OCCn1ccnc1 (stereo unspecified)	29	20	-6	-5	-2	69*
CC(NC(=O)c1cccnc1)C(c1cccs1)N1CCOCC1 (stereo unspecified)	-4	65*	-9	-5	2	-3
COc1ccc(NC(=O)C(c2cc3c(cc2[N+](=O)[O-])OCO3)N(C)c2ccccc2)cc1 (stereo unspecified)	12	27	3	-2	0	81*
Cc1ccc(C(=O)C2CCN(CC(=O)NC3CCCC3)CC2)cc1	6	9	-1	0	-2	·
CCc1ccc(-c2nc(CS(=O)CC(=O)O)c(C)o2)cc1 (stereo unspecified)	-9	-5	-1	-1	-8	·
COc1ccccc1C(=O)NC(=S)Nc1ccc(N2CCN(C(=O)c3ccco3)CC2)cc1	35	20	12	3	88*	·
CN(C)CC/C=C1/c2ccccc2Sc2c(O)cc(Cl)cc21	43	10	-6	-3	-2	98*
CC(C)(C)NCC(O)COc1c(F)cc(Br)cc1F (stereo unspecified)	19	20	·	-3	-1	-20
O=C(O)C1(O)C[C@H](O)C(O)[C@@H](O)C1 (stereo partly specified)	24	·	-1	0	·	·
CN(C)CCCN(C(=O)COc1ccccc1)c1nc2ccc(Cl)cc2s1	24	?	0	-8	-18	13
